Screening data (PubChem)
miR122 inh: miR-122 Renilla sensor signal increase in Huh7, primary screen, miR-122 inhibitor project, cell-based, single point, plate reader; Huh7 miR-122 Renilla luciferase sensor, 48 h; neutral wells = 0, positive control = 100; activation (reporter increase), % at 12.5 µM; hit rate 0.3% among 340,000;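 active means mean replicate activation score at least 90 and every replicate individually at or above 90; inconclusive means only one of the two criteria met; inactive means neither criterion met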;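 further: higher luciferase means less miR-122 activity so hits act as miR-122 inhibitors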
rRNA inh HTS: reduced GFP signal of wild-type E. coli, primary screen, bacterial rRNA inhibitor project, GFP/RFP fluorescence, OD600, single point; E. coli WT GFP vs humanized-ribosome RFP mutants, 24 h; hits give low values; DMSO median 0, no signal -100; hit rate 1.6% among 350,000; GFP signal change (wild-type ribosome), % (test concentration not listed);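 active means significant combined selectivity score with lowered wild-type GFP, culture density cut under 30%, mutant RFP and density less affected; inactive means any of these conditions unmet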
Vif imaging: HIV Vif self-association inhibitors, primary screen, imaging, HEK293T, single point; hit rate 0.35% among 340,000; inhibition, % at 7.49 µM; HEK293T cells, Vif self-association by quenched fluorescence, 24 h; AID 602346, 2012; in the data active means inhibition above about 50%, passing the limit was not always enough; inconclusive means no clear call, values can overlap the other calls; inactive means below about 31%
Env fusion inh: inhibitors of HIV-1 Env-driven cell-cell fusion, primary screen, HeLa-JRFL effector, CEM21 target cells, luciferase. inhibition, % at 12.3 µM. hit rate 1.1% among 360,000. AID 651610, 2012;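 active means mean replicate inhibition score of at least 50 and every replicate individually at or above 50; inconclusive means only one of the two criteria met; inactive means mean below 50 and not all replicates reaching 50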;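 further: 0% = plate neutral controls and 100% = maraviroc near 300 nM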
S100A4 MyoIIA: inhibitors of S100A4-myosin IIA peptide binding, primary screen, biochemical, fluorescence polarization, TAMRA-MyoIIA peptide | Protein S100-A4 (Homo sapiens), P26447 | inhibition, % at 10.7 µM | hit rate 0.14% among 360,000;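 active means mean inhibition of at least 70% across replicates, with every replicate also reaching that level; inconclusive means mean inhibition reaches 70% but some replicates fall short; inactive means mean inhibition below 70%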
Target sequence (P26447 whole entry, looked up): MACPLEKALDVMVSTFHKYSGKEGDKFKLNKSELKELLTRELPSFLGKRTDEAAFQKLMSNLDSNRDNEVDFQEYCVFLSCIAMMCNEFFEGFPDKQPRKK
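Material: S100A4 monomer protein | Medium: HEPES pH 7.2 with CaCl2, KCl, NaCl, DTT, Triton | Reagent: Labelled myosin peptide probe, 5 nM | Doses: One dose per compound | Times: 5 min incubation before reading | Benchmarks: Neutral control DMSO, positive control TFP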
FN deposit inh: inhibitors of fibronectin matrix deposition, primary screen, AH1F cells, Alexa488-fibronectin fluorescence, plate reader; AH1F fibroblasts, overnight; inhibition, % at 12.6 µM; hit rate 0.086% among 350,000;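 active means mean inhibition across replicates of 30% or more, regardless of how many single replicates reach that level; inconclusive means mean under 30% yet at least half of replicates reach 30%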;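 further: positive control wells lacked labelled fibronectin entirely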
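test system = AH1F fibroblasts assembling fluorescent fibronectin matrix | quantity = 10000 AH1F cells per well | buffer or medium = DMEM plus 2% serum, read in PBS | doses = single dose, pinned | incubation = 1 h cell attachment, overnight exposure to compound and label | detection = fluorescence at 485 nm excitation, 525 nm emission | read-out basis = inhibition from reduced deposited-fibronectin fluorescence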
An asterisk follows results filed as active; ? = inconclusive; . = no result given; [ ] = dose if it differs, or a comment. In the library only some 2.6% were active in any assay of this set; here they are far more common.

SMILES	miR122 inh	rRNA inh HTS	Vif imaging	Env fusion inh	S100A4 MyoIIA	FN deposit inh
O=C(Nc1ccc2c(c1)OCO2)N[C@H]1CC[C@@H](CCNC(=O)C2CCCC2)O[C@@H]1CO	-7[16.7 µM]	-5	.	38[16.7 µM]	10	2
OCCN(CC#CCn1c2ccccc2c2ccccc21)CCO	.	-29*	35	-6	-3	1
CCN1CCCC1CNS(=O)(=O)c1cccc(C(F)(F)F)c1 (stereo unspecified)	.	21	2	1	2	-17
O=C(C[C@H]1C=C[C@@H](NS(=O)(=O)c2ccccc2)[C@@H](CO)O1)N1CCC(Cc2ccccc2)CC1	.	-1	.	.	-1	.
CCN1C(=O)c2cccc3c(S(=O)(=O)Nc4ccccc4)ccc1c23	151*	.	?	.	.	.
CCNC(=O)CN(c1ccccc1OC)S(=O)(=O)c1cccs1	-3	.	21	-8	.	0
COc1ccc(S(=O)(=O)CC(=O)c2cc3cc(Br)ccc3oc2=O)cc1	.	-22*	-5	-1	-3	-15
CC1Sc2n(c3ccccc3[n+]2C)N=C1c1ccccc1 (stereo unspecified)	.	.	-12	60*	.	0
COCCCNC(=O)C[C@H]1C[C@@]2(C(=O)OC)C(=C[C@H](C(C)(C)C)O[C@@H]2C)N(CCC2=CCCCC2)C1=O	.	1	.	60*	-8	3
O=C(Cn1ncc(Cl)c(Cl)c1=O)c1ccc(Cl)cc1	-21	.	-1	-160	.	.
CCC(=O)Nc1ccc2c(c1)OC[C@@H](C)N(C(=O)CN(C)C)C[C@H](C)[C@@H](OC)CN(C)C2=O	-1[16.7 µM]	-1	.	-6[16.7 µM]	0	11
C[C@H]1CN([C@@H](C)CO)C(=O)Cc2cc(NC(=O)Nc3ccccc3)ccc2O[C@H]1CN(C)S(=O)(=O)c1cccs1	-11[16.7 µM]	-1	.	70*[16.7 µM]	29	.
S=C(Nc1ccccc1Cl)NC1CCCCCC1	149*	-53	19	5	-3	2
NS(=O)(=O)c1ccc(NC(=O)N2c3ccccc3Sc3ccccc32)cc1	4	-45*	-2	.	1	.
COc1ccc(C)c2sc(N(CCCN(C)C)C(=O)c3ccc(S(=O)(=O)N4CCc5ccccc5C4)cc3)nc12	-21	-41	-3	92*	5	6
COc1cc(OC)c(C(=O)/C=C/c2ccc(OCc3ccccc3)c(OC)c2)c(OC)c1	-7	0	-18	-14	0	-9
Cn1c(SCc2cccc(Br)c2)nnc1-c1ccccn1	5	-35*	-3	14	-6	7
O=C(C1CCCC1)N1C[C@H]2[C@@H](c3ccccc31)[C@@H](CO)N2C(=O)c1ccccc1F	20[16.7 µM]	6	.	.	5	14
COCC(=O)Nc1ccc2c(c1)[C@H]1C[C@H](CC(=O)NCC3CC3)O[C@H](CO)[C@H]1O2	1[16.7 µM]	4	.	.	4	-9
CC(C)NC(=O)N(C)C[C@@H]1OCCCC[C@H](C)Oc2ccc(NC(=O)Nc3ccc(F)cc3)cc2C(=O)N([C@@H](C)CO)C[C@H]1C	1[16.7 µM]	0	.	-71[16.7 µM]	-27	.
CO[C@@H]1CN(C)C(=O)c2ccc(NS(C)(=O)=O)cc2OC[C@@H](C)N(CCC(F)(F)F)C[C@@H]1C	.	-3	.	-9[16.7 µM]	14	9
c1ccc(Nc2nc(N3CCCC3)nc(N3CCOCC3)n2)cc1	.	3	33	61*	-1	5
O=C(Nc1cccc(S(=O)(=O)N2CCCCC2)c1)c1ccc(Cl)nc1	1	-24*	-25	3	-25	2
CO[C@H]1CN(C)C(=O)c2cc(NC(=O)Nc3cc(F)ccc3F)ccc2OC[C@@H](C)N(C(=O)c2cnccn2)C[C@H]1C	.	-3	.	.	6	6
O=C(Nc1ccccc1C(=O)N/N=C/c1ccc(O)cc1)c1ccccc1	.	-30*	-11	-21	7	8
SMILES	miR122 inh	rRNA inh HTS	Vif imaging	Env fusion inh	S100A4 MyoIIA	FN deposit inh
C[C@H]1CN([C@@H](C)CO)C(=O)c2cc(NC(=O)CCN3CCOCC3)ccc2O[C@@H]1CN(C)Cc1ccc(-c2ccccc2)cc1	-4[16.7 µM]	-1	.	-12[16.7 µM]	14	.
CC(=O)N[C@H]1CC[C@@H](CC(=O)NCC2CCCCC2)O[C@@H]1CO	.	-1	.	-6[16.7 µM]	-2	19
C[C@@]12C(=O)N(Cc3ccco3)CC(=O)N1[C@H]1c3cc(Cl)ccc3OC[C@@H]1[C@@H]2c1ccccc1	-7	5	15	16	4	13
CC(C)CNS(=O)(=O)c1cc2c3c(c1)CCC(=O)N3CCC2	93*	3	12	-1	-1	2
O=C(Nc1ccc(F)cc1)N1CCCCN2[C@@H](CO)[C@H](c3ccc(C#Cc4ccccn4)cc3)[C@@H]2C1	4[16.7 µM]	-11	.	.	-10	.
Cc1ccc(NC(=O)Cn2c(=O)cnc3ccccc32)cc1S(=O)(=O)N1CCCCC1	9	-7	-18	8	-2	1
Clc1ccc(C[n+]2cc(-c3ccccc3)n3c2CCC3)cc1Cl	0	.	-5	?	8	10
O=C(Nc1ccc(F)c(F)c1)c1ccc(F)c(S(=O)(=O)N2CCC3(CC2)OCCO3)c1	.	-27*	-20	11	1	12
Cc1ccc2oc(C(=O)NCc3ccc(S(N)(=O)=O)cc3)cc(=O)c2c1	-23	7	-5	19	0	3
Cc1ccc2nc(SCC(=O)Nc3ccccc3N3CCOCC3)c(C#N)cc2c1	23	.	4	.	.	.
O=c1c(Cc2ccc(Cl)cc2Cl)c(O)ccn1Cc1ccncc1	.	-35*	-2	5	0	5
Cc1ccc(S(=O)(=O)Nc2ccc3c(c2)CC(=O)N([C@@H](C)CO)C[C@H](C)[C@H](CN(C)S(=O)(=O)c2ccccc2)O3)cc1	8[16.7 µM]	4	.	67*[16.7 µM]	.	-7
COc1cccc(S(=O)(=O)N[C@H]2CC[C@H](CC(=O)NC3CCC3)O[C@@H]2CO)c1	.	0	.	-17[16.7 µM]	0	.
Cc1cc2ccccc2nc1-c1ccccc1F	.	-16*	-2	-12	4	3
COC(CNS(=O)(=O)c1cc2c3c(c1)CCN3C(=O)CC2)OC	-12	14	-9	-5	9	-1
C[C@H]1CN([C@@H](C)CO)C(=O)c2cccc(NC(=O)c3cnccn3)c2O[C@H]1CN(C)Cc1ccc(-c2ccccc2)cc1	6[16.7 µM]	-8	.	.	6	.
COc1ccc(-c2nc(CN3CCN(Cc4cccc(Cl)c4)CC3)c(C)o2)cc1	-1	-33*	-12	11	0	-5
